Results on 25 molecules are retold here after ChEMBL document CHEMBL1671838, “Discovery of MK-1220: A Macrocyclic Inhibitor of Hepatitis C Virus NS3/4A Protease with Improved Preclinical Plasma Exposure” (ACS Med Chem Lett, 2011).

Data set [1] concerns Hepatitis C virus. The experiment in a line: Antiviral activity against HCV1b con1 infected in human HuH7 cells assessed as inhibition of viral replication after 24 hrs in presence of 10% fetal bovine serum. The note with it: Con1, Huh-7, 24 h. It is filed as functional, organism-based, Hepacivirus hominis. Put shortly:
(§1)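 Cell-based HCV replicon assay giving IC50. Genotype 1b replicon run with 10% fetal bovine serum or with 50% normal human serum. Genotype 2a replicon run with 10% FBS.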

Data set [2] relates to Hepatitis C virus. The experiment in a line: Antiviral activity against HCV1b con1 infected in human HuH7 cells assessed as inhibition of viral replication after 24 hrs in presence of 50% normal human serum. The data set is classed as functional, organism-based, Hepacivirus hominis. The note with it: Con1, Huh-7, 24 h. Put shortly:
as §1

Data set [3] is described as follows: Inhibition of HCV NS3/4A protease expressed Escherichia coli after 1 hr by time-resolved fluorescence assay. The arrangement: species or system Hepacivirus hominis. In short, it runs like this: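 Binding assay against genotype 1b HCV NS3/4A protease, read by time-resolved fluorescence; potency expressed as Ki.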
The nature of data set [4]: Drug level in Sprague-Dawley rat liver at 5 mg/kg, po after 4 hrs. It is filed as ADME, organism-based. The arrangement: dose 5 mg/kg, route oral. The note with it: read-out: Drug uptake. In short, it runs like this:
(§2)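 Rat PK screen: 5 mg/kg given orally in PEG400, n = 2; plasma AUC calculated from a 4 h experiment, and liver concentration measured at 4 h after dosing.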

Data set [5] can be described thus: AUC in Sprague-Dawley rat plasma at 5 mg/kg, po after 4 hrs. It is filed as ADME, organism-based. The arrangement: time < 4 hr, dose 5 mg/kg, route oral. Put shortly:
as §2

Data set [6] concerns Hepatitis C virus. The experiment in a line: Antiviral activity against HCV2a infected in human HuH7 cells assessed as inhibition of viral replication after 24 hrs in presence of 10% fetal bovine serum. It is filed as functional, organism-based, Hepacivirus hominis. The note with it: genotype 2a, Huh-7, 24 h. In short, it runs like this: as §1

pIC50, pKi: −log10 of the molar value. Some results are limits rather than exact numbers.

Consider `C=C[C@@H]1C[C@]1(NC(=O)[C@@H]1C[C@@H]2CN1C(=O)[C@H](C1CCCCC1)NC(=O)OCCCCCc1ccc3ccnc(c3c1)O2)C(=O)NS(=O)(=O)C1CC1`, for which the pIC50 (in general, −log10 of the IC50, conventionally taken in molar units) is 8.35 in the data set on Hepatitis C virus [1] and 6.74 in the data set with Hepatitis C virus [2]. Besides, the pKi (usually the negative decadic logarithm of the Ki, by convention in mol/L) in data set [3] is 9.82. For the same molecule, the concentration at 4 h in data set [4] came to 29.8 µM. Moreover, in data set [5], the exposure (AUC) (usually concentration integrated over time) at 4 h was determined as 3.1 µM·h.
As to `C=C[C@@H]1C[C@]1(NC(=O)[C@@H]1C[C@@H]2CN1C(=O)[C@H](C1CCCCC1)NC(=O)OCCCCCc1cc(OC)c3ccnc(c3c1)O2)C(=O)NS(=O)(=O)C1CC1`, the pIC50 is 8.52 with Hepatitis C virus [1], 7.22 with Hepatitis C virus [2] and 8.22 in the data set with Hepatitis C virus [6]. For the same molecule, in data set [3], the negative logarithm of the Ki (pKi) was 10.30. The concentration at 4 h in data set [4] came to 13.2 µM. In data set [5], this molecule showed an area under the curve (AUC) at 4 h of 2.5 µM·h.
In the case of `C=C[C@@H]1C[C@]1(NC(=O)[C@@H]1C[C@@H]2CN1C(=O)[C@H](C(C)(C)C)NC(=O)OCCCCCc1cc(OC)c3ccnc(c3c1)O2)C(=O)NS(=O)(=O)C1CC1`, the pIC50 was 8.57 with Hepatitis C virus [1] and 7.46 in the data set with Hepatitis C virus [2]. In data set [3], this molecule showed a negative logarithm of the Ki (pKi) of 10.40. For the same molecule, in data set [4], the concentration at 4 h is 33.2 µM. This molecule displayed an area under the curve (AUC) at 4 h in data set [5] of 17.7 µM·h.
On the same counts, the results for `C=C[C@@H]1C[C@]1(NC(=O)[C@@H]1C[C@@H]2CN1C(=O)[C@H](C1CCCCC1)NC(=O)OCCC/C=C/c1ccc3ccnc(c3c1)O2)C(=O)NS(=O)(=O)C1CC1` are 8.60, 7.11, 10.20, 46.9 µM and 0.67 µM·h.
The matching figures for `C=C[C@@H]1C[C@]1(NC(=O)[C@@H]1C[C@@H]2CN1C(=O)[C@H](C1CCOCC1)NC(=O)OCCC/C=C/c1ccc3ccnc(c3c1)O2)C(=O)NS(=O)(=O)C1CC1`: 8.05, 7.70, 10.15, below 0.2 µM and 0.5 µM·h.
Turning to `C=C[C@@H]1C[C@]1(NC(=O)[C@@H]1C[C@@H]2CN1C(=O)[C@H](C1CCC1)NC(=O)OCCCCCc1ccc3ccnc(c3c1)O2)C(=O)NS(=O)(=O)C1CC1`, the results for the pIC50 with Hepatitis C virus [1] and in the data set with Hepatitis C virus [2] were 8.15 and 6.89, respectively. Moreover, the negative-log Ki (pKi) in data set [3] is 9.74.
`C=C[C@@H]1C[C@]1(NC(=O)[C@@H]1C[C@@H]2CN1C(=O)[C@H](C1CCCC1)NC(=O)OCCC/C=C/c1ccc3ccnc(c3c1)O2)C(=O)NS(=O)(=O)C1CC1`: the pIC50 with Hepatitis C virus [1] is 8.70; in the data set with Hepatitis C virus [2], 7.40. For the same molecule, the pKi in data set [3] was 10.00. The concentration at 4 h in data set [4] came to 9.2 µM. In data set [5], the area under the curve (AUC) at 4 h is 4.2 µM·h.
On the same counts, the results for `C=C[C@@H]1C[C@]1(NC(=O)[C@@H]1C[C@@H]2CN1C(=O)[C@H](C(C)(C)C)NC(=O)OCCCCCc1cc(CC)c3ccnc(c3c1)O2)C(=O)NS(=O)(=O)C1CC1` are 8.60, 7.05, 9.85, 12.5 µM and 2.1 µM·h.
As for `C=C[C@@H]1C[C@]1(NC(=O)[C@@H]1C[C@@H]2CN1C(=O)[C@H](C(C)(C)C)NC(=O)OCCCCCc1cc(C(F)(F)F)c3ccnc(c3c1)O2)C(=O)NS(=O)(=O)C1CC1`, the values for the negative-log IC50 (pIC50) in the data set with Hepatitis C virus [1] and in the data set with Hepatitis C virus [2] were 7.68 and 6.39, respectively. This molecule also had a pKi in data set [3] of 9.60.
`C=C[C@@H]1C[C@]1(NC(=O)[C@@H]1C[C@@H]2CN1C(=O)[C@H](C1CCCC1)NC(=O)OCC(C)(C)CCCc1ccc3ccnc(c3c1)O2)C(=O)NS(=O)(=O)C1CC1`: the figures for the pIC50 with Hepatitis C virus [1], in the data set with Hepatitis C virus [2] and in the data set on Hepatitis C virus [6] were 8.70, 8.00 and 7.96, respectively. In addition, the pKi in data set [3] is 10.70. Further, the concentration at 4 h in data set [4] was 16 µM. In data set [5], this molecule had an AUC at 4 h of 0.18 µM·h.
As to `C=C[C@@H]1C[C@]1(NC(=O)[C@@H]1C[C@@H]2CN1C(=O)[C@H](C(C)(C)C)NC(=O)OCCCCCc1cc(SC)c3ccnc(c3c1)O2)C(=O)NS(=O)(=O)C1CC1`, the pIC50 in the data set with Hepatitis C virus [1] is 8.70; in the data set with Hepatitis C virus [2], 7.47. In data set [3], this molecule had a negative logarithm of the Ki (pKi) of 10.52. In addition, the concentration at 4 h in data set [4] worked out at 12.6 µM. In data set [5], this molecule returned an exposure (AUC) at 4 h of 1.8 µM·h.
Regarding `C=C[C@@H]1C[C@]1(NC(=O)[C@@H]1C[C@@H]2CN1C(=O)[C@H](C(C)(C)C)NC(=O)OCCCCCc1ccc3ccnc(c3c1)O2)C(=O)NS(=O)(=O)C1CC1`, the negative-log IC50 (pIC50) is 8.06 in the data set with Hepatitis C virus [1] and 7.34 in the data set on Hepatitis C virus [2]. Also, in data set [3], the pKi was 9.74. This molecule also registered an AUC at 4 h in data set [5] of 0.27 µM·h.
`C=C[C@@H]1C[C@]1(NC(=O)[C@@H]1C[C@@H]2CN1C(=O)[C@H](C(C)(C)C)NC(=O)OCCCCCc1cc(S(C)(=O)=O)c3ccnc(c3c1)O2)C(=O)NS(=O)(=O)C1CC1`: the negative-log IC50 (pIC50) is 6.55 in the data set on Hepatitis C virus [1] and below 6.00 with Hepatitis C virus [2]. This molecule also had a negative logarithm of the Ki (pKi) in data set [3] of 9.96.
For the molecule `C=C[C@@H]1C[C@]1(NC(=O)[C@@H]1C[C@@H]2CN1C(=O)[C@H](C1CCOCC1)NC(=O)OCCCCCc1ccc3ccnc(c3c1)O2)C(=O)NS(=O)(=O)C1CC1`, the pIC50 with Hepatitis C virus [1] is 7.82; in the data set with Hepatitis C virus [2], 7.47. In addition, in data set [3], the negative logarithm of the Ki (pKi) is 10.15. Also, the concentration at 4 h in data set [4] was found to be 0.09 µM. In data set [5], this molecule came in with an AUC at 4 h of 0.8 µM·h.
The matching figures for `C=C[C@@H]1C[C@]1(NC(=O)[C@@H]1C[C@@H]2CN1C(=O)[C@H](C(C)(C)C)NC(=O)OCCCCCc1cc(I)c3ccnc(c3c1)O2)C(=O)NS(=O)(=O)C1CC1`: 8.64, 7.25, 10.52, 24.5 µM and 1.4 µM·h.
For the molecule `C=C[C@@H]1C[C@]1(NC(=O)[C@@H]1C[C@@H]2CN1C(=O)[C@H](C(C)(C)C)NC(=O)OCCCCCc1cc(OC(F)(F)F)c3ccnc(c3c1)O2)C(=O)NS(=O)(=O)C1CC1`, the pIC50 with Hepatitis C virus [1] was 7.30; in the data set on Hepatitis C virus [2] it was 5.36. The negative-log Ki (pKi) in data set [3] was 9.12. Moreover, the concentration at 4 h in data set [4] worked out at 8.8 µM. This molecule also registered an AUC at 4 h in data set [5] of 1.6 µM·h.
The matching figures for `C=C[C@@H]1C[C@]1(NC(=O)[C@@H]1C[C@@H]2CN1C(=O)[C@H](C1CCCC1)NC(=O)OCCCCCc1cc3c(nccc3cc1OC)O2)C(=O)NS(=O)(=O)C1CC1`: 8.70, 7.10, 10.52, 8 µM and 18.1 µM·h.
The matching figures for `C=C[C@@H]1C[C@]1(NC(=O)[C@@H]1C[C@@H]2CN1C(=O)[C@H](C(C)(C)C)NC(=O)OCCCCCc1cc(Br)c3ccnc(c3c1)O2)C(=O)NS(=O)(=O)C1CC1`: 8.70, 6.77, 10.40, 5.8 µM and 0.28 µM·h.
On the same counts, the results for `C=C[C@@H]1C[C@]1(NC(=O)[C@@H]1C[C@@H]2CN1C(=O)[C@H](C(C)(C)C)NC(=O)OCCC/C=C/c1ccc3ccnc(c3c1)O2)C(=O)NS(=O)(=O)C1CC1` are 8.35, 7.85, 10.40, 18.6 µM and 0.36 µM·h.
As to `C=C[C@@H]1C[C@]1(NC(=O)[C@@H]1C[C@@H]2CN1C(=O)[C@H](c1ccccc1)NC(=O)OCCCCCc1ccc3ccnc(c3c1)O2)C(=O)NS(=O)(=O)C1CC1`, the pKi in data set [3] is 9.00.
`C=C[C@@H]1C[C@]1(NC(=O)[C@@H]1C[C@@H]2CN1C(=O)[C@H](c1c[nH]c3ccccc13)NC(=O)OCCC/C=C/c1ccc3ccnc(c3c1)O2)C(=O)NS(=O)(=O)C1CC1`: in the data set with Hepatitis C virus [1], the pIC50 was 7.70. The negative-log Ki (pKi) in data set [3] is 8.70. For the same molecule, the concentration at 4 h in data set [4] came to 0.4 µM. The AUC at 4 h in data set [5] amounted to 0.07 µM·h.
On the same counts, the results for `C=C[C@@H]1C[C@]1(NC(=O)[C@@H]1C[C@@H]2CN1C(=O)[C@H](Cc1ccccc1)NC(=O)OCCC/C=C/c1ccc3ccnc(c3c1)O2)C(=O)NS(=O)(=O)C1CC1` are 8.52, 9.19, 10 µM and 0.43 µM·h.
As to `C=C[C@@H]1C[C@]1(NC(=O)[C@@H]1C[C@@H]2CN1C(=O)[C@H](C1Cc3ccccc3C1)NC(=O)OCCC/C=C/c1ccc3ccnc(c3c1)O2)C(=O)NS(=O)(=O)C1CC1`, the pIC50 with Hepatitis C virus [1] is 8.30; in the data set with Hepatitis C virus [2], 7.70. Also, the negative logarithm of the Ki (pKi) in data set [3] is 10.15. In data set [4], the concentration at 4 h is 4.5 µM. The molecule also yielded an AUC at 4 h in data set [5] of 0.15 µM·h.
Turning to `C=C[C@@H]1C[C@]1(NC(=O)[C@@H]1C[C@@H]2CN1C(=O)[C@H](C(C)(C)C)NC(=O)OCCCCCc1cc(OCC)c3ccnc(c3c1)O2)C(=O)NS(=O)(=O)C1CC1`, the figures for the negative-log IC50 (pIC50) with Hepatitis C virus [1] and with Hepatitis C virus [2] were 8.22 and 6.30, respectively. Also, the pKi in data set [3] is 9.43. Further, in data set [4], the concentration at 4 h turned out to be 15.2 µM. Further, the exposure (AUC) at 4 h in data set [5] is 6.9 µM·h.
On the same counts, the results for `C=C[C@@H]1C[C@]1(NC(=O)[C@@H]1C[C@@H]2CN1C(=O)[C@H](C(C)(C)C)NC(=O)OCCCCCc1cc3c(nccc3cc1OC)O2)C(=O)NS(=O)(=O)C1CC1` are 8.52, 6.95, 10.40, 3 µM and 9.6 µM·h.
